For one data set, the system named is AhR. The note with it: cited from earlier work.
The test system of data set [1] is HCT-8 cells. Put plainly: Host cell numbers in the initial metabolite screen. It counts as cell-based, human. To be noted: metabolite at 1 mM, 24 h. An outline of the steps: (§1)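 Confluent HCT-8 cells (1.5 × 10^5/well, grown ~24 h) were infected with 5 × 10^5 bleached oocysts together with a single metabolite diluted in culture medium (1 mM or 0.1 mM) for 24 h. Parasite and host cell numbers are given as ratios to PBS control wells on the same plate. Each metabolite was run in triplicate across six separate experiments.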

Data set [2] concerns C. parvum. Put plainly: C. parvum growth assay in HCT-8 cells. It counts as cell-based, Cryptosporidium parvum. To be noted: for pEC50: HCT-8, 24 h; for Cp infection, treatment started 4 hpi: 4 – 24 hpi; for Cp growth, treatment 0 – 4 hpi only: first four hours of infection only.
Data set [3] concerns C. parvum. The data set is described as follows: C. parvum growth assay in HCT-8 AhR KO cell lines. It counts as cell-based, Cryptosporidium parvum. The note with it: HCT-8 AhR KO cells, 24 h, indole 1 mM, 4HI 1 mM.
Data set [4] deals with C. parvum. Put plainly: Antibody and EdU labeling of C. parvum life cycle stages in HCT-8 cells. The note with it: EC90 concentrations; for life cycle stage progression: first 24 hpi, EdU pulses. It counts as cell-based, Cryptosporidium parvum.
The subject of data set [5] is C. parvum. Put plainly: Air-liquid interface. It counts as cell-based, Cryptosporidium parvum. To be noted: for time after washout to significant recovery in Cp growth: treated 48 h at EC50 concentration; for pEC50 / EC90: Cryptosporidium parvum; for pEC50: read-out: EC50 for Cp in ALI cultures; for EC90: read-out: EC90 for Cp in ALI cultures. An outline of the steps: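 ALI transwells were coated with 10% Matrigel and seeded with irradiated mouse 3T3 fibroblasts (8 × 10^4/transwell). Top medium was removed after 7 days, and 5 × 10^4 oocysts were added on top 3 days later. After ~4 h the tops were washed twice with DPBS and day-0 wells scraped. Test compound at three levels or 1% DMSO went in the bottom medium for ~48 h, then transwells moved to normal medium. Parasite genome eq. by DNA extraction, normalized to DMSO at each time point; six replicates (3 technical × 2 experiments).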

The subject of data set [6] is HCT-8 cells. Put plainly: Seahorse metabolic assays. It counts as cell-based, human. To be noted: 18 h.
A further data set relates to Cp mitosome. Put plainly: Mitotracker CMXRos staining of C. parvum mitosome. It counts as cell-based, Cryptosporidium parvum. The note with it: 2 x EC90 indole 1.76 mM, 7CNI 1 mM, CCCP 10 μM; 2 h or 24 h. An outline of the steps: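 HCT-8 cells on coverslips were infected with 5 × 10^5 oocysts, washed twice with DPBS, and exposed in 1% DMSO medium either 22–24 hpi (2 h) or continuously to 24 hpi. MitoTracker Red CMXRos (50 nM final) was added 45 min before fixation at 24 hpi. Staining used 1E12 with Alexa Fluor 488 secondary plus Hoechst. Four replicates (2 technical × 2 experiments).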

For data set [7], the system named is C. parvum. The data set is described as follows: Metabolite treatment of C. parvum-infected GKO mice. It counts as in vivo, mouse.
Data set [8] deals with C. parvum. The data set is described as follows: Initial screen of gut metabolites on C. parvum growth in HCT-8 cells. It counts as cell-based, Cryptosporidium parvum. To be noted: 24 hpi, metabolite at 1 mM (0.1 mM for bile acids/salts). An outline of the steps: as §1
For data set [9], the system named is HCT-8 cells. Put plainly: Host nuclei in growth assay with mitochondrial inhibitors. It counts as cell-based, human. To be noted: for host cell toxicity at Cp-inhibitory levels: HCT-8, 24 h, at EC50 levels. A digest of the protocol: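 Confluent HCT-8 cells (1.5 × 10^5/well) were infected with 1 × 10^5 bleached oocysts and exposed ~24 h to test compounds, serially diluted 1:2 from 40 μM (final, 1% DMSO). Cells were fixed in 4% formaldehyde, permeabilized/blocked in 0.1% Triton-X/1% BSA, Hoechst-stained and counted, with values relative to the 1% DMSO control mean. Four replicates (2 technical × 2 experiments).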

For data set [10], the system named is C. parvum. The note with it: dietary supplementation, malnourished neonatal mice; cited from earlier work.
Data set [11] has as its system AhR target genes AhRR and CYP1A1. The note with it: HCT-8 AhR KO 1 and KO 2, VAF347 500 nM, 24 h.
The subject of data set [12] is C. parvum. The note with it: neonatal mice, only when gut microflora present; cited from earlier work.
The mark [13] stands for this setting: Cryptosporidium parvum, read-out: Cp EC50.
Setting [14] is: Cryptosporidium parvum, HCT-8, read-out: EC90 for Cp, HCT-8 cells.
Where [15] appears, read: indole 0.5-2 mM, 7CNI 0.25-1 mM.

pEC50: −log10 of the molar value. Structures can show the parent of a compound that is named as a salt.

Consider `Cc1cccc2[nH]ccc12` [4-methylindole], for which the “AhR signaling in vitro” value in the data set on AhR was “activate AhR signaling”.

As to `C[C@H](CCC(=O)O)[C@H]1CC[C@H]2[C@@H]3CC[C@@H]4C[C@H](O)CC[C@]4(C)[C@H]3C[C@H](O)[C@]12C` [deoxycholic acid], the “host toxicity in screen” value in the data set on HCT-8 cells [1] was “significant host toxicity”.

As for `c1ccc2[nH]ccc2c1` [indole], in the data set on C. parvum [2] (setting [13]), the pEC50 (as a rule, −log10 of the EC50, conventionally taken in molar units) is 3.39. The EC90 (commonly the concentration needed for an effect of 90%) in the data set with C. parvum [2] (setting [14]) was 880 µM. Moreover, in the data set on C. parvum [2] (EC90 concentrations), the “Cp infection, treatment started 4 hpi” value was “significantly inhibited Cp infection” and the “Cp growth, treatment 0 – 4 hpi only” value was “neither indole nor 7CNI inhibited Cp growth”. Further, the “Cp infection after pre-treatment of host cells” value in the data set on C. parvum [2] (EC90 concentrations, host cells pre-treated 20 h before infection) is recorded as “did not affect subsequent Cp infection”. In addition, the concentration for an effect of 90% (EC90) with C. parvum [2] (read-out: EC90 for Cp, HCT-8 cells) amounted to 877 µM. Further, the “Cp sensitivity in AhR KO cells” value with C. parvum [3] is reported as “remained sensitive”. In addition, in the data set on C. parvum [4] (22 h), the “morphology of mature merozoites (1E12 labeling)” value is reported as “did not observe any obvious morphological defects”. The “time until which total number of Cp did not significantly differ from DMSO” value with C. parvum [4] (HCT-8, start of second round of merogony) was ~ 16 hpi. In addition, the “life cycle stage progression” value with C. parvum [4] was “delayed progression through sequential life cycle stages”. The “Cp growth recovery after washout, 2 x EC90” value with C. parvum [5] (ALI, treated 48 h at 2 x EC90 concentration) was “no recovery”. Moreover, in the data set with C. parvum [5] (ALI), the “time after washout to significant recovery in Cp growth” value came to 2 days. Besides, in the data set with C. parvum [5] (ALI, treated 48 h at EC90 concentration), the “Cp growth recovery after washout, EC90” value was “Some growth recovery (though not significant)”. In the data set with C. parvum [5], the pEC50 is 3.24 and the EC90 amounted to 1.89 mM. The “basal and stressed respiratory rate in HCT-8 WT and AhR KO cells” value with HCT-8 cells [6] (indole 0.5, 1, 2 mM, stressed = after FCCP and oligomycin) is “significantly impaired in a dose-dependent manner”. Further, the “basal and maximal levels of mitochondrial respiration (OCR)” value with HCT-8 cells [6] (indole 0.5, 1, 2 mM, 7CNI 0.25, 0.5, 1 mM, dose-dependent) is listed as “significantly reduced”. In the data set with HCT-8 cells [6] (setting [15]), the “ATP production rate by glycolysis” value was “remained similar”, the “ATP production rate by the mitochondria” value is recorded as “significant reduction”, the spare respiratory capacity result is “diminished” and the “total ATP production rate” value was “lower total ATP production rate”. In the data set with Cp mitosome, the “Mitotracker staining of Cp mitosomes” value is “significantly decreased Mitotracker staining”. In addition, the median survival time with C. parvum [7] (50 mg/kg BID 7 days, vehicle 11 dpi) is given as 17 dpi. In the data set on C. parvum [7] (50 mg/kg oral gavage twice daily 7 days, by 5 dpi), the “Cp oocysts shed in feces” value is “no effect”.

Regarding `N#Cc1cccc2cc[nH]c12` [7-cyanoindole], the EC90 with C. parvum [2] (setting [14]) was 500 µM. Besides, in the data set with C. parvum [2] (EC90 concentrations), the “Cp infection, treatment started 4 hpi” value is on record as “significantly inhibited Cp infection” and the “Cp growth, treatment 0 – 4 hpi only” value was “neither indole nor 7CNI inhibited Cp growth”. For the same compound, the “life cycle stage progression” value in the data set with C. parvum [4] is given as “delayed progression through sequential life cycle stages”. In addition, the “time after washout to significant recovery in Cp growth” value with C. parvum [5] (ALI) is 4 days. Also, in the data set on C. parvum [5], the pEC50 is 3.42 and the EC90 worked out at 0.688 mM. The survival rate result with C. parvum [7] (50 mg/kg BID 7 days) is reported as “did not significantly increase survival rate”. The “mean Cp oocysts per mg feces by 9 dpi” value in the data set on C. parvum [7] (50 mg/kg BID 7 days, after end of treatment) is on record as “rebounded”. Also, in the data set on C. parvum [7] (50 mg/kg BID, 5 and 7 dpi), the “body weight vs vehicle- or indole-treated mice” value is “weighed significantly more”.

Turning to propionic, the “effect on Cp growth (Cp numbers relative to PBS control)” value in the data set on C. parvum [8] was “impair growth”.

With `CC[C@H]1/C=C/C=C/C[C@@H](C)[C@H](O)[C@@](C)(O)C(=O)[C@@H](C)[C@H](O)[C@@H](C)C(=O)[C@@H](C)[C@H](O)[C@@H](C)/C=C/C(=O)O[C@@H]2[C@H](C)[C@H](CC1)O[C@]1(CC[C@H](C)[C@H](C[C@@H](C)O)O1)[C@H]2C` [oligomycin, reference compound], the negative logarithm of the EC50 (pEC50) with C. parvum [2] (Cryptosporidium parvum, read-out: Cp EC50, OxPhos inhibitors) was 4.69. The “host cell toxicity at Cp-inhibitory levels” value in the data set with HCT-8 cells [9] was “not due to host cell toxicity”.

Turning to `Cc1ccc2cc[nH]c2c1` [6-methylindole], the “AhR signaling in vitro” value in the data set with AhR was “activate AhR signaling”.

For `CCCCC[C@H](O)/C=C/[C@H]1[C@H](O)CC(=O)[C@@H]1C/C=C\CCCC(=O)O` [prostaglandin E2], the “host toxicity in screen” value with HCT-8 cells [1] is “significant host toxicity”.

For the compound `Oc1cccc2[nH]ccc12` [4-hydroxyindole], the “effect on Cp growth (Cp numbers relative to PBS control)” value in the data set with C. parvum [8] is reported as “significantly inhibited”. Moreover, in the data set on C. parvum [2] (setting [13]), the pEC50 is 2.90.

With fumaric, in the data set with C. parvum [8], the “effect on Cp growth (Cp numbers relative to PBS control)” value is “impair growth”.

Turning to `C[C@H](CCC(=O)O)[C@H]1CC[C@H]2[C@@H]3CC[C@@H]4C[C@H](O)CC[C@]4(C)[C@H]3CC[C@]12C` [lithocholic acid], the “effect on Cp growth (Cp numbers relative to PBS control)” value with C. parvum [8] was “significantly inhibited”. The “host toxicity in screen” value with HCT-8 cells [1] is reported as “significant host toxicity”.

On to `COc1cccc2cc[nH]c12` [7-methoxyindole], for which, in the data set on AhR, the “AhR signaling in vitro” value is reported as “activate AhR signaling”.

`N=C(N)NCCC[C@H](N)C(=O)O` [arginine]: the “severity of C. parvum infection” value in the data set on C. parvum [10] is recorded as “decrease severity of C. parvum infection”.

Take `FC(F)(F)c1ccc(Nc2nccc(-c3cccc(Cl)c3)n2)cc1` [VAF347]: the “CYP1A1 gene expression in AhR KO lines” value in data set [11] is listed as “lost the ability to upregulate CYP1A1 gene expression”.

`Cc1ncc(CO)c(C=O)c1O` [pyridoxal hydrochloride]: the “effect on Cp growth (Cp numbers relative to PBS control)” value with C. parvum [8] is reported as “significantly inhibited”. Further, the negative-log EC50 (pEC50) in the data set on C. parvum [2] (setting [13]) was 3.67. Besides, the “Fold selectivity (host EC50 divided by Cp EC50)” value in the data set on C. parvum [2] (HCT-8 cells) was found to be 44.6 fold.

As for poly(I:C), in the data set on C. parvum [12], the C. parvum load result is “reduced C. parvum load”.

For `O=C(O)Cc1c[nH]c2ccc(O)cc12` [5-hydroxyindole-3-acetic acid], the “effect on Cp growth (Cp numbers relative to PBS control)” value with C. parvum [8] is “no effect”.

For the compound `C[C@H](CCC(=O)O)[C@H]1CC[C@H]2[C@@H]3CC[C@@H]4C[C@H](O)CC[C@]4(C)[C@H]3C[C@H](O)[C@]12C` [deoxycholate, sodium deoxycholate], the “effect on Cp growth (Cp numbers relative to PBS control)” value with C. parvum [8] was “significantly inhibited”.

Consider `N#CC(C#N)=NNc1cccc(Cl)c1` [CCCP, carbonyl cyanide m-chlorophenyl hydrazone], for which the “Mitotracker staining of Cp mitosomes” value with Cp mitosome was “decreases Mitotracker staining”. Moreover, the “host toxicity at high concentration” value in the data set with HCT-8 cells [9] (HCT-8, 40 μM and 20 μM) was “observed host toxicity”. Moreover, the “host cell toxicity at Cp-inhibitory levels” value in the data set on HCT-8 cells [9] is given as “not due to host cell toxicity”.
